We go through one compound from ChEMBL document CHEMBL5150051, “Identification and Characterization of a Novel Indoleamine 2,3-Dioxygenase 1 Protein Degrader for Glioblastoma” (J Med Chem, 2022).

In data set [1] the target is T1, Protein cereblon/Indoleamine 2,3-dioxygenase 1 (Homo sapiens, UniProt P14902+Q96SW2). The data set is described as follows: Protac activity at IDO1/CRBN in IFNgamma-stimulated human OVCAR-5 cells assessed as IDO1 degradation by measuring decrease in intracellular protein level measured after 24 hrs by Western blotting analysis. It is filed as cell-based. Particulars: dose 1-10 µM, DDE = dose-dependent effect. (In general: Immunoblotting shows a protein as a band on a membrane.)
T1 sequence (P14902 whole entry, looked up): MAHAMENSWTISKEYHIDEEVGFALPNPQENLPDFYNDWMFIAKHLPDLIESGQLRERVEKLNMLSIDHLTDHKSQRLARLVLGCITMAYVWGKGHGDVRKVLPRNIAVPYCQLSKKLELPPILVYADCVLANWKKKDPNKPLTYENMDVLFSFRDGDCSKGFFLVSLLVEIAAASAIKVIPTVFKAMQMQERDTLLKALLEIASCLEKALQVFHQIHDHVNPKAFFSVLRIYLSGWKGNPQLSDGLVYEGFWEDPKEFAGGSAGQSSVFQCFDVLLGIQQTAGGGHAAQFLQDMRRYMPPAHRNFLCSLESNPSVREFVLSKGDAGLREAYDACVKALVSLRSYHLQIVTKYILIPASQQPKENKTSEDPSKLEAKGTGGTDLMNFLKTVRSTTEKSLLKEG
T1 sequence (Q96SW2 whole entry, looked up): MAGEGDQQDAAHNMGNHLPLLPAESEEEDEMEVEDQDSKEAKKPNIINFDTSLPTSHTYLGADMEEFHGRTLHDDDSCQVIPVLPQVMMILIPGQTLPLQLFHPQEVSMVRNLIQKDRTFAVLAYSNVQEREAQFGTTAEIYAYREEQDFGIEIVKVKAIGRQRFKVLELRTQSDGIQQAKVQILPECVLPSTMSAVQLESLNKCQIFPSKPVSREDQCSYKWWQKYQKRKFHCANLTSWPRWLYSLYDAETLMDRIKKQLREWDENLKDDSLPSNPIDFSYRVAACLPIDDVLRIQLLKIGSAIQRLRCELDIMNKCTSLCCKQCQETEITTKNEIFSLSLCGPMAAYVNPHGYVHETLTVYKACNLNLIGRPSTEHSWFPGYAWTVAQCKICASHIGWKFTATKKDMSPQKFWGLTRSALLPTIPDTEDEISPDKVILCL

Data set [2] deals with T1, Protein cereblon/Indoleamine 2,3-dioxygenase 1. Kind of data set: Protac activity at IDO1/CRBN in IFNgamma-stimulated human GBM6 cells assessed as IDO1 degradation measured after 24 hrs by Western blotting analysis. It is filed as cell-based. Particulars: dose 0.1-10 µM, DDE = dose-dependent effect.
Data set [3] has the same target. Kind of data set: Protac activity at CRBN/IDO1-FLAG expressed in human U87 cells assessed as IDO1 degradation at 10 uM measured in presence of IDO1 inhibitor BGB-7204 by immunoprecipitated ubiquitination assay. Type of data set: cell-based.
Data set [4] addresses Indoleamine 2,3-dioxygenase 1 (Homo sapiens, UniProt P14902). The data set is described as follows: Binding affinity to IDO1 (unknown origin) assessed as dissociation constant by bio-layer interferometry assay. The method, boiled down:
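Bio-layer interferometry measured binding to IDO1 at 30 °C in PBS with 0.5% DMSO. Kd, kon and koff were derived.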
A general note: BLI is a label-free optical method that tracks binding on a fibre tip over time.

The target of data set [5] is T1, Protein cereblon/Indoleamine 2,3-dioxygenase 1. Kind of data set: Protac activity at CRBN/IDO1 in IFNgamma-stimulated human GBM43 cells assessed as decrease in kynurenine level measured after 24 hrs by Ehrlich's test. Type of data set: cell-based. Particulars: GBM43 cell, DDE = dose-dependent effect. The gist of the method: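 U87 or GBM43 cells given compound together with 50 ng/mL IFNγ for 24 h. Supernatant kynurenine was measured with Ehrlich's reagent. Cells cultured without IFNγ served as control.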

Data set [6] has the same target. The data set is described as follows: Protac activity at CRBN/IDO1 in IFNgamma-stimulated human OVCAR-5 cells assessed as decrease in kynurenine level at 10 uM measured after 24 hrs by Ehrlich's test. Type of data set: cell-based.
The target is the same in data set [7]. Kind of data set: Protac activity at CRBN/IDO1 non-enzyme mediated p65 phosphorylation in enzyme-null cDNA transfected in IFNgamma-stimulated human U87 cells measured at 0.1 to 10 uM after 24 hrs by Western blotting analysis. Particulars: dose 0.1-10 µM. It is filed as cell-based.
Data set [8] can be described thus: Toxicity in C57BL/6 mouse assessed as body weight change at 10 to 100 mg/kg, ip treated 5 days/week for 3 weeks. Type of data set: organism-based. Conditions: in vivo, 504 h, dose 10-100 mg/kg. The gist of the method:
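Male C57BL/6 mice dosed ip with vehicle or compound at 10, 25, 50 or 100 mg/kg, 5 days/week for 3 weeks. Body weight recorded every 2–3 days. n = 3 mice/dose, mean ± SEM.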

A short description of data set [9]: Drug uptake in C57BL/6 mouse liver at 50 mg/kg, ip treated 5 days/week for 3 weeks by LC/MS/MS analysis. It is filed as ADME, organism-based. Particulars: in vivo, 504 h.
Data set [10] in a line: Drug uptake in C57BL/6 mouse liver at 100 mg/kg, ip treated 5 days/week for 3 weeks by LC/MS/MS analysis. Conditions: in vivo, 504 h. Type of data set: ADME, organism-based.
Data set [11] is described as follows: Drug uptake in C57BL/6 mouse pancreas at 100 mg/kg, ip treated 5 days/week for 3 weeks by LC/MS/MS analysis. Type of data set: ADME, organism-based. Particulars: in vivo, 504 h.
The nature of data set [12]: Drug uptake in C57BL/6 mouse serum at 10 to 100 mg/kg, ip treated 5 days/week for 3 weeks by LC/MS/MS analysis. It is filed as ADME, organism-based. Particulars: in vivo, 504 h, dose 10-100 mg/kg. The gist of the method:
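Male C57BL/6 mice dosed ip at 10, 25, 50 or 100 mg/kg, 5 days/week for 3 weeks, alongside vehicle. After 3 weeks, serum and brain homogenate were analysed by mass spectrometry for drug level; mean ± SEM, n = 3 mice/dose.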

A short description of data set [13]: Half life in C57BL/6 mouse brain at 25 mg/kg, ip. It is filed as ADME, organism-based.

Calls of active or inactive are those of the source. No cut-off for these calls is given here.

Indoleamine 2,3-dioxygenase 1, sequence (P14902 whole entry): as the sequence (P14902 whole entry, looked up) above

What is called Kd is the concentration at which binding is half-saturated. In general, half-life refers to the time in which the quantity being followed falls by half. A lower half-life goes with fast loss. Consider `C[C@@H](C(=O)Nc1ccc(OC2CCN(C(=O)CCOCCOCCNc3cccc4c3C(=O)N(C3CCC(=O)NC3=O)C4=O)CC2)cc1)[C@H]1CC[C@@H](c2ccnc3ccc(F)cc32)CC1` (stereo partly drawn), for which the results for the Activity result in data set [1], in data set [2] and in data set [8] were “Dde”, “Dde” and “Non-Toxic”, respectively. Further, the result in data set [3] was Active. Besides, the Kd in [4] was 0.64 µM. For the same compound, the inhibition entry in data set [5] is “Dde”. The inhibition entry in data set [6] and in data set [7] was “Active” in each case. Further, the Drug uptake entry in data set [9], in data set [10], in data set [11] and in data set [12] was “Active” throughout. Besides, the half-life in [13] was 8.3 h.
